Shown are actives, neighbours in structure and some others; about 5.1% of the full set was active somewhere.
STAT1 act-1 = STAT1 signaling activators, primary screen, cell-based, HTS, luciferase reporter | NIH 3T3 STAT1-luciferase reporter, IFN-gamma, luminescence; 100% = IFN-gamma alone, no compound | activation (% of control), % at 5.5 µM | 200,000 compounds, 2.6% hits;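 active = activation above the screen-wide mean activation plus 3 SD, cut at about 130% in these data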;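 note: raw ratio to IFN-gamma control signal so 100% means no change and 0% no light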
NF-kB neuron act = activators of NF-kB expression in neurons, primary screen, cell-based, HTS; human neuronal cells, NF-kB reporter expression; stronger effect = higher value; fold change at 12.5 µM; 190,000 compounds, 1.6% hits; AID 1239, 2008; in the data active = fold change above about 3.3
STAT3 act-1 = IL-6 driven STAT3 reporter potentiators, primary screen, U3A cells, luciferase, luminescence, MLSCN library; IL-6 STAT3-luciferase reporter; 100% = signal with IL-6 EC80 alone; activation (% of control), % at 5.6 µM; 190,000 compounds, 0.91% hits; AID 871, 2007;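 active = activation above the screen-wide mean of compound activation plus 3 SD, cut at about 130% in these data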;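 note: 0% = background luminescence of wells with medium and substrate only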
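system = STAT3-luciferase reporter U3A cells | reagent = IL-6 stimulus at 33 ng/mL final | timing = 1 h compound pre-exposure, 6 h IL-6 stimulation, 37 °C | measured by = luminescence | evaluation = % activation versus median of IL-6-stimulated wells | control set = IL-6-only wells as 100% reference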
STAT1 inh = STAT1 signaling inhibitors, primary screen, cell-based, HTS, luciferase reporter; NIH 3T3 STAT1-luciferase reporter, IFN-gamma, luminescence; inhibition, % at 5.5 µM; 200,000 compounds, 0.35% hits;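 active = inhibition above a set limit, the mean inhibition across all tested compounds plus 3 SD, cut at about 34% in these data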;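 note: 0% = IFN-gamma with DMSO and 100% = IFN-gamma with 300 µM nifuroxazide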
APP 5'UTR act = activators of APP 5'UTR luciferase reporter, primary screen, SH-SY5Y cells | 190,000 compounds, 1% hits | SH-SY5Y APP 5'UTR luciferase reporter, luminescence; zero percent = DMSO vehicle wells | activation, % at 2 µM;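 active = activation above a set limit, based on mean plus 3 SD of controls, cut at about 140% in these data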
STAT3 blocker = IL-6 driven STAT3 reporter inhibitors, primary screen, U3A cells, luciferase, luminescence, MLSCN library; inhibition, % at 5.5 µM; IL-6 STAT3-luciferase reporter; host cell line lacks STAT1; 190,000 compounds, 0.89% hits;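 active = inhibition above the mean inhibition across all screened compounds plus 3 SD, cut at about 44% in these data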;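 note: 0% = DMSO only wells and 100% = 100 µM nifuroxazide control wells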
STAT3 act-2 = STAT3 reporter potentiators, retest of hits, confirmation, U3A cells, luciferase, luminescence | shares compounds with STAT3 act-1 | IL-6 potentiation; U3A cells lack STAT1; 100 means same as IL-6 alone | potentiation (% of control), % at 5.7 µM | 1,200 compounds, 64% hits;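 active = percent activation of the STAT3 luciferase reporter above a set limit taken from the earlier primary screen, cut at about 130% in these data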;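 note: 0% = background signal of medium plus substrate and 100% = median of IL-6 with DMSO wells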
NFkB act STAT3ct = NF-kB reporter activators in human cells, counter-screen for STAT3 activator project; shares compounds with STAT3 act-1; NF-kappaB reporter activation; activation (% of control), % at 5.7 µM; 1,200 compounds, 11% hits; AID 1309, 2008; in the data active = activation above about 120%;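 note: reporter induced by TNF-alpha stimulation; 100% = median of stimulated DMSO wells and 0% = no signal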
STAT1 act-2 = STAT1 reporter activators, IFN-gamma induced, counter-screen for STAT3 activator project, cell-based, NIH 3T3, luciferase luminescence | shares compounds with STAT3 act-1 | NIH 3T3 STAT1-luciferase reporter | activation (% of control), % at 5.7 µM | 1,200 compounds, 13% hits | AID 1318, 2008;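 active = activation above the solvent-only control well mean plus 3 SD, set per screening run, cut at about 120% in these data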;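 note: 100% = IFN-gamma with DMSO median signal so 100% means no change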
Numbers without * were called inactive; x = no result given.

SMILES	STAT1 act-1	NF-kB neuron act	STAT3 act-1	STAT1 inh	APP 5'UTR act	STAT3 blocker	STAT3 act-2	NFkB act STAT3ct	STAT1 act-2
Cn1c(SCC(=O)Nc2ccc3cn[nH]c3c2)nnc1-c1cnccn1	99	0.92	145*	3	-9	-50	146*	100	99
O=C(Cn1[nH]c(=O)c2ccccc2c1=O)Nc1cccnc1	111	0.95	110	-14	0	-2	x	x	x
CCn1c(/C=C2\C(=O)N(C)c3ccccc32)nc2ccccc2c1=O	103	0.39	137*	-3	3	-33	131	111	109
CC1S/C(=C(\C#N)C(=O)NCc2ccco2)N(Cc2ccco2)C1=O (stereo not drawn)	92	0.97	142*	10	-11	-46	130	104	95
O=C(O)c1ccc(CNC(=O)c2ccc(C(F)(F)F)cc2)cc1	109	1.2	149*	-10	3	-50	168*	104	105
Cc1cc2ccccn2c1C(=O)Nc1ccc(Cl)cc1	119	1.1	156*	-20	89	-62	166*	114	118
c1ccc(-c2cc(-c3nc(-c4ccccn4)no3)c3ccccc3n2)cc1	103	x	81	-4	-2	26	x	x	x
c1ccc(C2=NNC(=NCc3ccc4c(c3)OCO4)SC2)cc1	103	1.3	116	-3	5	-12	x	x	x
CCOC(=O)C(C(=O)N1CCOCC1)C1CCCCC1 (stereo not drawn)	103	1.2	106	-4	15	-4	x	x	x
CCCCN1C(=O)C(O)=C(C(C)=O)C1c1ccccc1[N+](=O)[O-] (stereo not drawn)	93	1.1	103	6	15	4	x	x	x
O=C(COC(=O)c1ccc2c(c1)C(=O)N(Cc1ccncc1)C2=O)Nc1cccc2ccccc12	101	1.2	98	-4	7	8	x	x	x
O=C(CN1C(=O)c2ccccc2C1=O)Nc1ccc(-c2nc3ccccc3o2)cc1	99	1.9	77	1	6	30	x	x	x
COc1ccc(NC(=O)N2CCCc3ccccc32)cc1	87	1.4	94	14	7	9	x	x	x
O=C(N/N=C/c1ccc(Br)cc1)c1ccccc1-n1cccc1	98	1.3	148*	2	1	-56	128	99	99
c1ccc(-c2nnc(CN3CCCc4ccccc43)o2)cc1	101	1.2	145*	-1	4	-49	124	105	102
Cc1cccc(-c2nnn3c2nc(NCCc2ccc(S(N)(=O)=O)cc2)c2ccccc23)c1	99	0.41	145*	1	17	-54	155*	102	112
COc1ccccc1-c1cc(C(=O)N/N=C/c2ccc(C)s2)c2ccccc2n1	92	2.7	139*	9	10	-49	137*	101	106
COc1cc(OC)cc(-c2nc3ccccc3s2)c1	124	2.1	203*	-26	65	-124	180*	127*	139*
O=C(COc1ccccc1C(=O)O)NC1CCCc2ccccc21 (stereo not drawn)	97	1.1	104	1	0	-4	x	x	x
COc1ccc(COc2cc(-c3cccc(OC)c3)nc3ccc(NC(=O)c4ccc(N(C)C)cc4)cc23)cc1	107	0.53	136*	-7	-11	-46	92	99	104
COCCn1c(SCc2nc3ccccc3s2)nc2ccccc21	127	1.3	147*	-30	71	-47	146*	122*	140*

Compound activity deposited in PubChem BioAssay by several laboratories.
